# Data as given in ChEMBL document CHEMBL1132578, “New peptidic cysteine protease inhibitors derived from the electrophilic alpha-amino acid aziridine-2,3-dicarboxylic acid” (J Med Chem, 1999).
# Active and inactive are the calls of the source. The calls are words filed in the database; no cut-off is given here.
# Experiments:
# Papain (Carica papaya) [1] = molecular target: T1, Papain (Carica papaya) (UniProt P00784); test: Second-order rate constants for the inactivation of papain (vacuolar plant enzyme)
# T1 sequence (whole entry): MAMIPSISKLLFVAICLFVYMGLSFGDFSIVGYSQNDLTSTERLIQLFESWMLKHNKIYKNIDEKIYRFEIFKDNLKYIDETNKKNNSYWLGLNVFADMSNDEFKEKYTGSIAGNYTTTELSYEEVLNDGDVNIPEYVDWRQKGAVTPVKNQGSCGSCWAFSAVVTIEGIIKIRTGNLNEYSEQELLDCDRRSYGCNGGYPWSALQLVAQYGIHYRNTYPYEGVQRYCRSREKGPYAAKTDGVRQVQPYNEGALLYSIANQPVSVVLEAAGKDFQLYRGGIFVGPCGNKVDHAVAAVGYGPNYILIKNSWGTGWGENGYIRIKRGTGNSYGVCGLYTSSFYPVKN
# Outline: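 Papain with L-BAPA (405 nm) in 50 mM phosphate pH 6.5, 5 mM EDTA, 5 mM cysteine, or with Z-Phe-Arg-AMC in phosphate pH 6.5 with DTT, EDTA, Brij 35; 25 °C. kobs at 3–7 inhibitor concentrations, continuous or dilution assay; k2nd = ki/Ki, or from linear kobs vs [I] when unsaturated; substrate-corrected (Km 2.5 mM L-BAPA, 0.09 mM Z-Phe-Arg-AMC).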
# [2] = molecular target: Procathepsin L (Homo sapiens) (UniProt P07711); test: Evaluated for second-order rate constants for the inactivation of mammalian lysosomal cathepsin L.
# Sequence of Procathepsin L (Homo sapiens) (P07711 114-333 limits assumed): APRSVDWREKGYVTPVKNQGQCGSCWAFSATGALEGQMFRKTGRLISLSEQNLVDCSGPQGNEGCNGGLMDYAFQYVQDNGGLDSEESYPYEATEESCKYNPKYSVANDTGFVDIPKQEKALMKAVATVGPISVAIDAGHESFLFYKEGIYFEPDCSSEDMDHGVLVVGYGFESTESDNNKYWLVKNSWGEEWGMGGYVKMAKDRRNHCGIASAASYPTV
# Cathepsin B (Bos taurus) = Cathepsin B (Bos taurus) (UniProt P07688); test: Evaluated for second-order rate constants for the inactivation of mammalian lysosomal cathepsin B.
# Pro-cathepsin H = molecular target: T2, Pro-cathepsin H (Homo sapiens, UniProt P09668); test: Inhibition constant for the non time dependent inhibition of cathepsin H
# T2 sequence (P09668 whole entry): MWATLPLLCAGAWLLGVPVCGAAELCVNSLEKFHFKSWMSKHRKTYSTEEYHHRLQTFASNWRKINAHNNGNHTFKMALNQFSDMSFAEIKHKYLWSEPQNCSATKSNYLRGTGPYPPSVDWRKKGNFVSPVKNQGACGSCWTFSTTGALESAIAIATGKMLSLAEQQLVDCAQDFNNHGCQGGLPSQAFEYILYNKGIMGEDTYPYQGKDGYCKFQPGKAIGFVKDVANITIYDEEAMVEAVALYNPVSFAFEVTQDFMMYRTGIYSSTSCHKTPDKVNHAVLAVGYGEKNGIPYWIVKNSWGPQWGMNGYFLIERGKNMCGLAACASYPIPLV
# [3] = molecular target: T3, Calpain-2 catalytic subunit (Sus scrofa, UniProt P43367); test: Inhibition constant for the non time dependent inhibition of Calpain 2
# T3 sequence (P43367 whole entry): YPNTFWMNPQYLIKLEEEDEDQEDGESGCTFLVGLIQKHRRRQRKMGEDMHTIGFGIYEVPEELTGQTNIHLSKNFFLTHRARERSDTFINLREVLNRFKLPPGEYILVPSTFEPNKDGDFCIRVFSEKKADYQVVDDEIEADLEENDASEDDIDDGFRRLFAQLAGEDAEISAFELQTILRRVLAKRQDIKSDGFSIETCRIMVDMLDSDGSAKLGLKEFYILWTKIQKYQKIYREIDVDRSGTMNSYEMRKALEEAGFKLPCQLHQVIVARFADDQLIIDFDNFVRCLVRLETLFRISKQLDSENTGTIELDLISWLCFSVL
# Outline: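 Calpain I or II with Suc-Leu-Tyr-AMC in 50 mM Tris pH 7.5, 5 mM CaCl2, 2.5 mM EDTA, 2.5 mM DTT. Enzyme preincubated in buffer 30 min, assayed at 25 °C, fluorescence 460 nm (excitation 380 nm). Ki from Dixon plots, corrected to zero substrate with Km 0.4 mM (calpain I) or 0.22 mM (calpain II).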
# Papain (Carica papaya) [4] = molecular target: T1, Papain (Carica papaya); test: Second-order rate constants for the inactivation of papain at pH 4 (vascular plant enzyme)
# Outline: (§1)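 Papain (0.5 mg mL-1) with 1.4–1.5 mM L-BAPA, read at 405 nm, 25 °C. Buffers: 50 mM citrate for pH 4–6, phosphate for pH 6–8, borate for pH 8–9. kobs came from continuous or dilution assays at 3–7 inhibitor concentrations. k_i/K_i came from a hyperbolic or linear fit, corrected to zero substrate (Km 2.5 mM).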
# Papain (Carica papaya) [5] = molecular target: T1, Papain (Carica papaya); test: Second-order rate constants for the inactivation of papain (vascular plant enzyme); no inhibition
# Papain (Carica papaya) [6] = molecular target: T1, Papain (Carica papaya); test: Second-order rate constants for the inactivation of papain at pH 6.5(vascular plant enzyme); outline: as §1
# Papain (Carica papaya) [7] = molecular target: T1, Papain (Carica papaya); test: Second-order rate constants for the inactivation of papain at pH 8(vascular plant enzyme); outline: as §1
Compound,ki/Ki (Papain (Carica papaya) [1]) [M⁻¹ s⁻¹],ki/Ki [2] [M⁻¹ s⁻¹],ki/Ki (Cathepsin B (Bos taurus)) [M⁻¹ s⁻¹],also measured
CCOC(=O)C1NC1C(=O)N[C@H](CC(C)C)C(=O)NCCC(C)C (some centres undefined),55,–,–,–
CCOC(=O)[C@@H]1[C@@H](C(=O)OCC)N1C(=O)[C@H](C)NC(=O)[C@H](Cc1ccccc1)NC(=O)CNC(=O)OCc1ccccc1,8.72,5.25,7.02,–
CCOC(=O)[C@@H]1[C@@H](C(=O)OCC)N1C(=O)[C@H](C)NC(=O)[C@@H](Cc1ccccc1)NC(=O)OC(C)(C)C,22.8,7.82,7.58,–
CCOC(=O)C1C(C(=O)OCc2ccccc2)N1C(=O)[C@H](C)NC(=O)[C@H](Cc1ccccc1)NC(=O)OC(C)(C)C (some centres undefined),20.5,4.68,7.38,–
CCOC(=O)[C@@H]1[C@@H](C(=O)N[C@@H](CC(C)C)C(=O)OCc2ccccc2)N1C(=O)[C@H](Cc1ccccc1)NC(=O)OC(C)(C)C,2.85,3.65,2.03,Ki (Pro-cathepsin H): 93 µM
CCOC(=O)C1C(C(=O)OCc2ccccc2)N1C(=O)[C@H](Cc1ccccc1)NC(=O)OC(C)(C)C (some centres undefined),1.27,–,–,–
CCOC(=O)[C@@H]1[C@@H](C(=O)OCC)N1C(=O)[C@H](C)NC(=O)OC(C)(C)C,0.717,–,–,–
"CCOC(=O)[C@H]1[C@H](C(=O)OCC)N1C(=O)C(Cc1ccccc1)NC(=O)OC(C)(C)C (single isomer, unassigned)",0.7,0.267,0.3,–
"CCOC(=O)[C@H]1[C@H](C(=O)OCC)N1C(=O)[C@H](Cc1ccccc1)NC(=O)C(C)NC(=O)OCc1ccccc1 (single isomer, unassigned)",0.35,0.55,0.367,–
CCOC(=O)[C@@H]1[C@@H](C(=O)N[C@@H](CC(C)C)C(=O)N2CCCC2C(=O)OCc2ccccc2)N1C(=O)[C@H](Cc1ccccc1)NC(=O)OC(C)(C)C (some centres undefined),5.35,–,7.5,–
"CC(C)CCNC(=O)C(CC(C)C)NC(=O)[C@@H]1N[C@H]1C(=O)O (single isomer, unassigned)",0.167,–,–,–
CCOC(=O)[C@H]1[C@H](C(=O)N[C@@H](CC(C)C)C(=O)OCc2ccccc2)N1C(=O)[C@H](Cc1ccccc1)NC(=O)OC(C)(C)C,3.75,5.23,4.28,Ki [3]: 42 µM; Ki (Pro-cathepsin H): 137 µM
CCOC(=O)[C@H]1[C@H](C(=O)N[C@@H](CC(C)C)C(=O)N2CCCC2C(=O)OCc2ccccc2)N1C(=O)[C@H](Cc1ccccc1)NC(=O)OC(C)(C)C (some centres undefined),12.8,98.3,32.3,–
CCOC(=O)C1C(C(=O)OCc2ccccc2)N1C(=O)CNC(=O)[C@H](CC(C)C)NC(=O)OC(C)(C)C (some centres undefined),2.48,53.9,4,–
CCOC(=O)[C@@H]1[C@@H](C(=O)OCC)N1C(=O)CNC(=O)CNC(=O)OCc1ccccc1,4.95,5.28,6.48,–
CCOC(=O)C1NC1C(=O)N[C@@H](CC(C)C)C(=O)NCCC(C)C (some centres undefined),3,–,–,–
CCOC(=O)C1C(C(=O)OCC)N1C(=O)[C@H](CC(C)C)NC(=O)OCC1c2ccccc2-c2ccccc21 (some centres undefined),1.08,1.65,–,–
CCOC(=O)[C@H]1N[C@@H]1C(=O)N[C@@H](CC(C)C)C(=O)N1CCC[C@H]1C(=O)OCc1ccccc1,3.78,35.7,6.75,–
CCOC(=O)C1NC1C(=O)OCC (centres undefined),–,–,–,ki/Ki (Papain (Carica papaya) [4]): 1.02 M⁻¹ s⁻¹
CCOC(=O)C1C(C(=O)O)N1C(=O)[C@H](Cc1ccccc1)NC(=O)OC(C)(C)C (some centres undefined),8.42,3.13,20.5,–
"CC[C@H](C)C(NC(=O)[C@@H]1N[C@H]1C(=O)NCC(C)C)C(=O)N1CCCC1C(=O)O (single isomer, unassigned)",–,50,13,ki/Ki (Papain (Carica papaya) [5]): inactive
CC(C)CCNC(=O)[C@H](CC(C)C)NC(=O)[C@H]1N[C@@H]1C(=O)O,0.167,–,–,–
CCOC(=O)C1NC1C(=O)N[C@@H](CC(C)C)C(=O)OCc1ccccc1 (some centres undefined),3.57,52.2,0.683,ki/Ki (Papain (Carica papaya) [4]): 13.1 M⁻¹ s⁻¹; ki/Ki (Papain (Carica papaya) [6]): 2.8 M⁻¹ s⁻¹; ki/Ki (Papain (Carica papaya) [7]): 0.4 M⁻¹ s⁻¹; Ki (Pro-cathepsin H): 260 µM
CCOC(=O)[C@@H]1N[C@H]1C(=O)N[C@@H](CC(C)C)C(=O)O,1.05,–,–,–
CCOC(=O)[C@@H]1[C@@H](C(=O)OCC)N1C(=O)[C@H](Cc1ccccc1)NC(=O)[C@H](C)NC(=O)OCc1ccccc1,2.95,0.483,2.08,–
